HCT116 bCat-KO – beta-catenin-lacking colon tumor cell growth suppression | HCT116 beta-catenin knockout viability, CellTiter-Glo, 60 h; active compounds read low | viability, % at 10 µM | 1.5% of 140,000 active;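 active means viability at or under a set limit, the compound median less 4 SD, cut at about 6% in these data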;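 further: 0% = Hyamine 1622 control at 20 µM and 100% = untreated cell control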
H69AR inhibit – blocks growth of human H69AR lung tumor cells; viability, % at 10 µM; AID 598; 6% of 85,000 active; H69AR lung tumor viability, ATP luminescence, 72 h; active compounds read low;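 active means viability at or below 40%; inactive means viability above 40%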;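 further: multidrug resistant small cell line overexpressing MRP-1 efflux transporter; 100% = mean luminescence of untreated control wells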
HCT116 PTEN-null – growth suppressors of cells with PTEN tumor suppressor deletion; viability, % at 10 µM; AID 827; HCT116 PTEN-null viability, CellTiter-Glo, 60 h; active compounds read low; 1.2% of 140,000 active;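 active means viability at or below a set limit, 4 SD under the median of all tested compounds, cut at about 3.7% in these data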;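 further: PTEN knockout HCT116 line with beta catenin targeted HCT116 as companion control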
Lung fibro prol – blocks proliferation of human lung fibroblasts | 1.1% of 85,000 active | AID 719 | viability, % at 10 µM | LL 47 human lung fibroblast viability, ATP luminescence; active compounds read low;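 active means viability at or below 50% in the single dose screen; inactive means viability above 50%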;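 further: compound exposure lasted 72 h before the ATP readout; 100% = median luminescence of untreated cell-only wells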
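Material: Human LL 47 lung fibroblast cells | Input: 1,150 cells/well | Buffer or medium: IMEM plus 15% FBS | Compound dosing: 0.1% DMSO in all compound wells | Times: Overnight cell rest, 72 h compound treatment at 37 °C | Signal: CellTiter-Glo luminescence measuring cellular ATP | Measure: % viability versus median cells-only luminescence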
HUVEC prolif 384 – human endothelial cell proliferation inhibition. HUVEC proliferation, CellTiter-Glo luminescence, 72 h; active compounds read low. viability, % at 10 µM (by protocol). 1.1% of 86,000 active;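 active means viability at or below 30%; inactive means viability above 30%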;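 further: 100% = median luminescence of DMSO-only cell control wells on each plate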
* marks the source's active call; other numbers are inactive results; . = no result given. This is one part of a sample in which hits are shown more often than they occur.

SMILES	HCT116 bCat-KO	H69AR inhibit	HCT116 PTEN-null	Lung fibro prol	HUVEC prolif 384
OCCNc1ncnc2c1c(-c1ccccc1)c(-c1ccccc1)n2Cc1ccco1	84.3	.	75.2	.	.
COc1ccc2nc(Nc3nc(C)c(CCC(C)C)c(=O)[nH]3)nc(C)c2c1	58.2	81.0	63.5	108.3	84.2
COc1ccc(/C=C/c2nc3cc(-c4ccccc4)ccc3o2)cc1O	54.0	.	29.6	.	.
O=c1c2ccccc2nc(-c2cccc(Cl)c2)n1O	64.0	22.8*	72.6	100.8	99.8
CN(C)c1nc(-c2ccccc2)nc(-c2ccc(Cl)cc2)c1C#N	72.2	31.9*	75.0	82.2	44.8
COc1ccc(Cl)cc1S(=O)(=O)n1cnc2ccccc21	91.9	17.4*	97.4	80.0	58.1
CCc1ccc(-c2nc(CN3CCC(C(=O)NCc4ccccc4OC)CC3)c(C)o2)cc1	20.8	18.5*	34.1	66.5	31.9
COCCn1nnnc1C(c1cc2cc(OC)ccc2[nH]c1=O)N1CCC(Cc2ccccc2)CC1 (centres undefined)	3.0*	3.8*	2.7*	105.7	96.1
O=C(CSc1ncnc2scc(-c3ccc(Cl)cc3)c12)NCc1ccc2c(c1)OCO2	89.1	.	61.8	.	.
CCn1c(C)[n+](CCOCC[n+]2c(C)n(CC)c3cc(Cl)c(Cl)cc32)c2cc(Cl)c(Cl)cc21	102.7	.	106.5	.	.
COC(=O)c1ccc(-n2nnnc2SCc2ccccc2OC)cc1	28.8	37.0*	43.0	97.8	88.8
CCc1ccc(-c2nc(CN3CCC(C(=O)NCc4ccc(F)cc4)CC3)c(C)o2)cc1	42.8	3.3*	50.8	95.8	13.5*
COc1cccc(-c2noc(N)c2C#N)c1	91.4	27.9*	96.0	97.0	99.5
CCCCOC(=O)c1ccc(NC(=O)/C=C/c2cccs2)cc1	84.2	.	80.3	.	.
Cc1c(Cl)cccc1N/C(SCC(=O)N1CCCCCC1)=C(/C#N)c1nc2ccccc2s1	1.7*	.	1.6*	.	.
Cc1ccc(C2=C/C(=C/c3cccs3)C(=O)O2)cc1	91.0	.	93.4	.	.
CCOc1ccc(NC(=O)CN2CCN(CC(=O)c3ccc(OCC)cc3)CC2)cc1	83.6	86.1	101.6	91.4	97.8
Cc1cccc(OC(=O)n2c(=S)oc3cc(Cl)ccc32)c1	94.2	.	98.6	.	.
CC1=C(C(=O)OC2CCCC2)C(c2ccc(C)o2)C2=C(CC(c3cccs3)CC2=O)N1 (centres undefined)	72.6	35.3*	73.4	84.9	92.7
CC1=CC(C)(C)Nc2ccc(OC(=O)CN3C(=O)c4ccccc4C3=O)cc21	1.4*	.	1.5*	.	.
CCn1c2ccccc2c2nnc(SCCCn3c(=O)[nH]c4ccccc43)nc21	59.4	22.5*	77.5	92.9	59.5
CCN(c1ccccc1)S(=O)(=O)c1ccc(C(=O)Oc2ccc(C(C)=O)cc2)cc1	100.2	.	104.5	.	.
Cc1ccc(CNC(=O)C(Cc2ccccc2)NS(=O)(=O)c2ccc(Br)s2)cc1 (centres undefined)	77.2	.	70.6	.	.
CCC(=O)Nc1cccc(-c2cnc3ccccc3n2)c1	106.5	76.6	103.5	102.5	107.0
COc1ccc(Cl)cc1NC(=O)Nc1cccc([N+](=O)[O-])c1C	3.1*	.	3.9	.	.
SMILES	HCT116 bCat-KO	H69AR inhibit	HCT116 PTEN-null	Lung fibro prol	HUVEC prolif 384
O=C(O)c1ccc(NC(CSCc2ccccc2F)C(=O)O)c([N+](=O)[O-])c1 (centres undefined)	90.4	.	94.4	.	.
CCCNC(=O)c1c(N)n(-c2ccc3c(c2)OCO3)c2nc3ccccc3nc12	19.9	8.6*	36.4	7.6*	46.1
Cc1cc2ncn(/N=C/c3ccc([N+](=O)[O-])o3)c2cc1C	2.5*	.	1.6*	.	.
c1ccc(-n2ncc3c2ncn2nc(CSc4nc5ccccc5s4)nc32)cc1	.	28.7*	.	61.5	41.6
Cc1sc2nc(-c3cccs3)nc(N3CCCN(C)CC3)c2c1C	.	23.9*	.	56.2	21.1*
Brc1ccc(-c2nc(N/N=C/c3cccnc3)c3ccccc3n2)cc1	49.8	10.6*	39.1	59.8	61.4
COc1ccc(C2c3ccc4ccccc4c3Oc3ncn(CCN4CCOCC4)c(=N)c32)cc1 (centres undefined)	2.1*	1.9*	1.8*	3.2*	2.1*
Cc1cc(=O)[nH]c(N=N/C(=N/Nc2ccc(O)cc2)c2ccccc2)n1	39.9	31.7*	60.0	50.7	36.2
Cc1cc2c(cc1C)CSC(c1ccccc1O)SC2	98.5	57.6	75.6	71.2	34.4
C/C(=N/NC(=O)CN1CCN(S(=O)(=O)c2ccc(Br)cc2)CC1)c1ccco1	98.7	.	105.0	.	.
O=C(N/N=C/C=C/c1ccccc1)c1n[nH]c2c1CCC2	25.0	.	28.5	.	.
Cc1ccc2[nH]c(-c3ccccc3)cc(=O)c2c1	10.3	33.1*	14.2	61.1	47.2
O=c1c2ccccc2nc(/C=C/c2ccc(O)cc2)n1CCc1ccccc1	56.0	.	35.4	.	.
COc1cc(C(=O)Nc2ccc(-c3nc4cc(C)ccc4o3)c(O)c2)cc(OC)c1OC	12.9	23.7*	10.9	85.2	80.4
CC(CN1CCOCC1)OC(=O)c1ccc(Br)cc1 (centres undefined)	2.8*	0.6*	2.4*	6.3*	48.5
COc1cccc(C(=O)/C=C/Nc2cc(C)ccc2O)c1	65.6	8.9*	69.7	90.6	69.4
C=CCNc1ncnc2c1ncn2C1OC(CO)C(O)C1O (centres undefined)	9.5	30.9*	13.1	40.1*	41.0
CO/N=C/C(=N\Nc1ccc(OC)cc1)C(=O)c1ccc(OC)cc1	83.8	23.8*	88.8	85.1	90.6
CN(C)CCNc1ncnc2c1sc1nc(N3CCOCC3)c3c(c12)CC(C)(C)SC3	1.7*	94.0	1.8*	16.1*	16.6*
COC(=O)C1=C(C)NC(=O)CC1c1cc2c(cc1Br)OCO2 (centres undefined)	90.2	96.7	77.4	100.4	94.1
Cc1cc(-n2[nH]c(C)c(C)c2=O)nc(-c2ccccc2O)n1	17.6	16.0*	13.1	66.3	76.3
Cc1cc(F)ccc1S(=O)(=O)Nc1ccccc1C(=O)Nc1ncn[nH]1	98.8	94.1	88.4	104.2	88.3
Cc1cc(C)c(S(=O)(=O)N(C2=NCCS2)S(=O)(=O)c2c(C)cc(C)cc2C)c(C)c1	96.5	22.3*	97.7	101.0	102.6
O=C(Nc1ccc(-c2noc(COc3ccccc3Cl)n2)cc1)c1ccco1	83.7	29.3*	93.3	98.9	35.0
CCN(CC)S(=O)(=O)c1cccc(-c2nnc(SCCCC(=O)c3ccccc3)o2)c1	68.6	32.0*	73.9	104.6	85.0
CCOC(=O)c1ccc(Nc2cc(C)nc(C)c2C(=O)OCC)cc1	77.7	90.1	79.4	93.1	88.7
C=C1CC(C(=O)N/N=C/c2ccccc2)C1	85.8	.	104.5	.	.
Nc1c(-c2ccc(Cl)cc2)cnn1C1CCS(=O)(=O)C1 (centres undefined)	98.3	100.2	101.5	100.1	87.5

Screening data (PubChem BioAssay)
